Experimental findings from ChEMBL document CHEMBL4007396, “New diphenylmethane derivatives as peroxisome proliferator-activated receptor alpha/gamma dual agonists endowed with anti-proliferative effects and mitochondrial activity” (Eur J Med Chem, 2017) are described below.

Activity calls are given as the source filed them. No cut-off for these calls is given here.

Assay [1] concerns the target T1, Peroxisome proliferator-activated receptor gamma (Homo sapiens) (UniProt P37231).
T1 sequence (whole entry): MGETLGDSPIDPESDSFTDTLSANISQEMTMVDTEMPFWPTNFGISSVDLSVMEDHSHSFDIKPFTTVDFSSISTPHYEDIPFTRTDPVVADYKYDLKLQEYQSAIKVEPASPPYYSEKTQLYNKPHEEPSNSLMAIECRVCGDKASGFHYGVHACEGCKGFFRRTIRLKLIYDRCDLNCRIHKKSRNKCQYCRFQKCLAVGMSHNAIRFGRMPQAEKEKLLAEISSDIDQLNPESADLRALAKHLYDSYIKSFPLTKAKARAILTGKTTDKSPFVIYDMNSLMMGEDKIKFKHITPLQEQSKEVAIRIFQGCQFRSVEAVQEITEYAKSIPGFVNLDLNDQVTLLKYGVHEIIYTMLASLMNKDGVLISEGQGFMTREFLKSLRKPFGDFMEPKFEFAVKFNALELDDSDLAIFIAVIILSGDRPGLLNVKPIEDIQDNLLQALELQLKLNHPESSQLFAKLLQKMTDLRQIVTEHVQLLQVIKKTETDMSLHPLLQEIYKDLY
Nature of the assay: Agonist activity at PPARgamma in human HT-29 cells assessed as upregulation of p21waf1/cip1 protein expression at 10 uM after 48 hrs by Western blot method. The class given is cell-based. A digest of the protocol: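 HT-29 or HEK293T cells in DMEM/10% FBS treated 48 h with 10 μM compound (DMSO vehicle, final below 0.1%). RIPA lysates (with protease inhibitors), 80 μg protein per lane immunoblotted for p21waf1/cip1 with β-actin loading control; densitometric p21/β-actin ratio, mean ± SD of at least three independent experiments.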

In assay [2] the target is T2, Peroxisome proliferator-activated receptor delta (Homo sapiens, UniProt Q03181).
T2 sequence (Q03181 whole entry): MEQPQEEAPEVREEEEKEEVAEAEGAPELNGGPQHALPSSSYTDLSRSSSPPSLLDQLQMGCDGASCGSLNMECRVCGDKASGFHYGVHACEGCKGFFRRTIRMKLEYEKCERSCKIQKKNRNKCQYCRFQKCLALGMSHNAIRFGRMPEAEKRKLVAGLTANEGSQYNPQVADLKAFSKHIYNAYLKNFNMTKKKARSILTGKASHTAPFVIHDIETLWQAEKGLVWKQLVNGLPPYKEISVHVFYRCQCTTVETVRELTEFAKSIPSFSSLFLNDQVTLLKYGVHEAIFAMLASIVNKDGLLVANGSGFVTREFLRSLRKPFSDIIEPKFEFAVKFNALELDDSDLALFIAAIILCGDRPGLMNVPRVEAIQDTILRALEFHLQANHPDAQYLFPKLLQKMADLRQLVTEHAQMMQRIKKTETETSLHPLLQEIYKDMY
Nature of the assay: Binding affinity to PPARdelta (unknown origin) assessed as thermodynamic dissociation constant by SPR assay. For orientation: SPR reads the build-up and loss of mass on a sensor chip optically.

For assay [3], the target named is T3, Peroxisome proliferator-activated receptor gamma (Homo sapiens, UniProt P37231).
T3 sequence (P37231 whole entry): T1 sequence (whole entry)
Nature of the assay: Binding affinity to PPARgamma (unknown origin) assessed as thermodynamic dissociation constant by SPR assay. The note with it: read-out: Kd.

The target in assay [4] is T3, Peroxisome proliferator-activated receptor gamma. Nature of the assay: Binding affinity to PPARgamma (unknown origin) assessed as kinetic dissociation constant by SPR assay.
Assay [5] addresses T1, Peroxisome proliferator-activated receptor gamma (Homo sapiens). Nature of the assay: Agonist activity at PPARgamma in human HT-29 cells harboring APC mutant assessed as inhibition of Wnt/beta-catenin signaling pathway by measuring decrease in c-Myc level at 10 uM treated for 24 hrs by Western blot method. The class given is cell-based. A digest of the protocol: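 RIPA lysates, 80 μg protein immunoblotted for c-Myc with β-actin loading control; c-Myc/β-actin densitometry, mean ± SD of at least three independent experiments.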

In assay [6] the target is T4, Peroxisome proliferator-activated receptor alpha (Homo sapiens) (UniProt Q07869).
T4 sequence (whole entry): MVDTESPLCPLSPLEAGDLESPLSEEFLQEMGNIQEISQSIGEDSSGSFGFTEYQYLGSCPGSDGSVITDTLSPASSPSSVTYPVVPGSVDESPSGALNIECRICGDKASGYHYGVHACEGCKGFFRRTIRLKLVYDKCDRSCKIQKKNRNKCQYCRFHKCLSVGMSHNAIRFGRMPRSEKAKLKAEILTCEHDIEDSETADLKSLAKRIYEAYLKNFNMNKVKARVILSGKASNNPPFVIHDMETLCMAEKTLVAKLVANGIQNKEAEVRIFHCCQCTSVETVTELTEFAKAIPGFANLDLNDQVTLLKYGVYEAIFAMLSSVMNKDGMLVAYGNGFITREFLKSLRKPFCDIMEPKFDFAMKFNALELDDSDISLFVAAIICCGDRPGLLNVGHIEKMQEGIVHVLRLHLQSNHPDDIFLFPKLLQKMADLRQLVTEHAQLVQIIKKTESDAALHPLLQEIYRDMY
Nature of the assay: Agonist activity at PPARalpha in human HepG2 cells assessed as increase in CAC protein expression level at 1 uM after 48 hrs by Western blot method. The class given is cell-based. The gist of the method:
(§1)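 HepG2 serum-depleted 24 h, then treated 48 h with 1 μM compound (Wy-14,643 at 50 μM as reference). Nitrocellulose immunoblots probed for CAC, CPT1 or PPARα with β-actin loading control, chemiluminescent detection; band densitometry expressed as fold change versus untreated cells; three independent experiments.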
Background: In western blotting, separated proteins are transferred to a membrane and probed.

Assay [7] has as its target T5, Peroxisome proliferator-activated receptor alpha (Homo sapiens, UniProt Q07869).
T5 sequence (Q07869 whole entry): T4 sequence (whole entry)
Nature of the assay: Binding affinity to PPARalpha (unknown origin) assessed as kinetic dissociation constant by SPR assay.

In assay [8] the target is T4, Peroxisome proliferator-activated receptor alpha (Homo sapiens). Nature of the assay: Agonist activity at PPARalpha assessed as induction of positive regulatory loop based receptor transcriptional activation by measuring upregulation of PPARalpha mRNA level in human HepG2 cells at 1 uM after 24 hrs by RT-PCR method. Format: cell-based. The gist of the method:
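Serum-free HepG2 exposed 24 h to 1 μM test agent (Wy-14,643 reference at 50 μM). RNA extracted from 1x10⁶ cells; TaqMan real-time RT-PCR for CAC, CPT1 or PPARα, normalized to β-actin. Mean ± SD of three independent duplicate experiments; one-way ANOVA with Bonferroni test.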

The target of assay [9] is T5, Peroxisome proliferator-activated receptor alpha. Nature of the assay: Binding affinity to PPARalpha (unknown origin) assessed as thermodynamic dissociation constant by SPR assay. The note with it: read-out: Kd.
Assay [10] concerns the target T3, Peroxisome proliferator-activated receptor gamma. Nature of the assay: Transactivation of GAL4-fused human PPARgamma LBD expressed in human HepG2 cells after 20 hrs by luciferase reporter gene assay. Format: cell-based. (In general: In a reporter assay the amount or activity of a reporter protein is the signal.)
The target of assay [11] is T4, Peroxisome proliferator-activated receptor alpha (Homo sapiens). Nature of the assay: Agonist activity at PPARalpha in human HepG2 cells assessed as increase in CPT1 protein expression level at 1 uM after 48 hrs by Western blot method. Format: cell-based. A digest of the protocol: as §1
In assay [12] the target is T2, Peroxisome proliferator-activated receptor delta. Nature of the assay: Binding affinity to PPARdelta (unknown origin) assessed as kinetic dissociation constant by SPR assay.

For the compound `C[C@H](Oc1ccc(Cc2ccc(OCc3coc(-c4ccccc4)n3)cc2)cc1)C(=O)O`, the outcome in [1], in assay [5], in assay [6], in assay [8] and in assay [11] was Active. Further, the Kd result in assay [2] was “Not Active”; in assay [3] it was 4.9 nM; in [4] it was 0.099 s⁻¹; in assay [7], 0.016 s⁻¹; in assay [9], 0.75 nM; in assay [12], “Not Active”. Further, the EC50 in assay [10] was determined as 300 nM.
As to `C[C@@H](Oc1ccc(Cc2ccc(OCc3coc(-c4ccccc4)n3)cc2)cc1)C(=O)O`, the result in assay [1], in assay [5], in assay [6], in assay [8] and in assay [11] was Active. Further, the Kd result was “Not Active” in assay [2]; 3.7 nM in assay [3]; 0.095 s⁻¹ in [4]; 0.025 s⁻¹ in assay [7]; 0.86 nM in [9]; “Not Active” in assay [12]. Further, the EC50 in assay [10] turned out to be 280 nM.

One may read the EC50 as the concentration giving half of the maximal effect. Lower therefore signals an effect from little substance.
